We go through three compounds from ChEMBL document CHEMBL1129356, “Novel 3,7-diheterabicyclo[3.3.1]nonanes that possess predominant class III antiarrhythmic activity in 1-4 day post infarction dog models: X-ray diffraction analysis of 3-[4-(1H-imidazol-1-yl)benzoyl]-7-isopropyl-3,7-diazabicyclo[3.3.1]nona ne dihydroperchlorate” (1996).

Experiment [1] has as its system Canis familiaris. Description: Antiarrhythmic property A-V nodal conduction time(post drug) is compared to lidocaine(2) using dose (3 and 6 mg/kg). Format: functional, Canis lupus familiaris, Heart. The gist of the method:
(§1)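 Mongrel dogs (about 12–25 kg), 1–4 days after coronary occlusion infarction, under sodium pentobarbital (~30 mg/kg) with 12-lead ECG monitoring. Agents and lidocaine were given iv at 3 and 6 mg/kg. Programmed ventricular stimulation was applied at baseline, about 2–5 min after each dose, and at 30 min. SVT was defined as ≥250 beats/min lasting ≥30 s. Pre means drug-free; post means after dosing.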

In experiment [2] the test system is Canis familiaris. Description: Tested for antiarrhythmic property by measuring ability to decrease heart rate (drug free) is compared to Lidocaine using doses (3 and 6 mg/kg). In kind it is functional, Canis lupus familiaris. The gist of the method:
as §1

In experiment [3] the test system is Canis familiaris. Description: Tested for antiarrhythmic property by measuring ability to decrease heart rate(post drug) is compared to Lidocaine using doses(3 and 6 mg/kg). Format: functional, Canis lupus familiaris. The gist of the method: as §1
In experiment [4] the test system is Canis familiaris. Description: Antiarrhythmic property A-V nodal conduction time(drug free) is compared to lidocaine(2) using doses(3 and 6 mg/kg). Format: functional, Canis lupus familiaris, Heart. The gist of the method:
as §1

The subject of experiment [5] is Canis familiaris. Description: Antiarrhythmic properties are compared to lidocaine(2) using doses(3 and 6 mg/kg). Time required for the ventricular myocardium to undergo depolarization and repolarization ((post drug); No effect. Format: functional, organism-based. On the set-up: dose 6 mg/kg. The note with it: Canis lupus familiaris. The gist of the method: as §1

Experiment [6] relates to Canis familiaris. Description: Antiarrhythmic properties are compared to lidocaine(2) using doses(3 and 6 mg/kg). Time required for the ventricular myocardium to undergo depolarization and repolarization (drug free); No effect. In kind it is functional, organism-based. Details: dose 6 mg/kg. The conditions noted are these: Canis lupus familiaris. The gist of the method:
as §1

For experiment [7], the system named is Canis familiaris. The experiment can be described thus: Tested for antiarrhythmic property by measuring ability to decrease Mean blood pressure (drug free) is compared to Lidocaine using doses(3 and 6 mg/kg). In kind it is functional, Canis lupus familiaris. The gist of the method:
as §1

Experiment [8] has as its system Canis familiaris. The experiment can be described thus: Tested for antiarrhythmic property by measuring ability to decrease Mean blood pressure (post drug) is compared to Lidocaine using doses(3 and 6 mg/kg). Format: functional, Canis lupus familiaris. The gist of the method:
as §1

In experiment [9] the test system is Canis familiaris. The experiment can be described thus: (§2) Antiarrhythmic properties are compared to lidocaine(2) using doses(3 and 6 mg/kg) measures His-Purkinje conduction time(drug free); No effect. In kind it is functional, organism-based. On the set-up: dose 6 mg/kg. The note with it: Canis lupus familiaris; His-Purkinje system. The gist of the method:
as §1

The test system of experiment [10] is Canis familiaris. The experiment can be described thus: Antiarrhythmic property His-Purkinje conduction time(post drug) is compared to lidocaine(2) using doses(3 and 6 mg/kg); No effect. The conditions noted are these: Canis lupus familiaris; His-Purkinje system. In kind it is functional, organism-based. Details: dose 6 mg/kg. The gist of the method: as §1

In experiment [11] the test system is Canis familiaris. The experiment can be described thus: (§3) Antiarrhythmic property ventricular effective refractory period(drug free) is compared to lidocaine(2) using doses(3 and 6 mg/kg). In kind it is functional, Canis lupus familiaris, Heart. The gist of the method:
as §1

Experiment [12] deals with Canis familiaris. The experiment can be described thus: Antiarrhythmic property Nonsustained ventricular tachycardia is compared to lidocaine(2) using dose of (3 and 6 mg/kg). Format: functional, Canis lupus familiaris, Heart. The gist of the method: as §1
Experiment [13] concerns Canis familiaris. The description is as §2. Format: functional, organism-based. On the set-up: dose 6 mg/kg. The conditions noted are these: Canis lupus familiaris; His-Purkinje system. The gist of the method:
as §1
The source holds these as a separate data set.

In experiment [14] the test system is Canis familiaris. The experiment can be described thus: Antiarrhythmic property A-V nodal conduction time(drug free) is compared to lidocaine(2) using doses(3 and 6 mg/kg); No effect. Format: functional, organism-based. Details: dose 6 mg/kg. The note with it: Canis lupus familiaris; Heart. The gist of the method:
as §1

Experiment [15] relates to Canis familiaris. The experiment can be described thus: Antiarrhythmic property A-V nodal conduction time(post drug) is compared to lidocaine(2) using dose (3 and 6 mg/kg); No effect. The conditions noted are these: Canis lupus familiaris; Heart. In kind it is functional, organism-based. Details: dose 6 mg/kg. The gist of the method: as §1
In experiment [16] the test system is Canis familiaris. Description: Antiarrhythmic properties are compared to lidocaine(2) using doses(3 and 6 mg/kg). Tested for time required for the ventricular myocardium to undergo depolarization and repolarization ((post drug); No effect. In kind it is functional, organism-based. Details: dose 6 mg/kg. The note with it: Canis lupus familiaris. The gist of the method:
as §1

For experiment [17], the system named is Canis familiaris. Description: Antiarrhythmic properties are compared to lidocaine(2) using doses(3 and 6 mg/kg).Tested for time required for the ventricular myocardium to undergo depolarization and repolarization (drug free); No effect. The conditions noted are these: Canis lupus familiaris. In kind it is functional, organism-based. On the set-up: dose 6 mg/kg. The gist of the method:
as §1

The test system of experiment [18] is Canis familiaris. Description: Antiarrhythmic properties are compared to lidocaine(2) using doses(3 and 6 mg/kg) measures His-Purkinje conduction time(post drug); No effect. In kind it is functional, organism-based. On the set-up: dose 6 mg/kg. The conditions noted are these: Canis lupus familiaris; His-Purkinje system. The gist of the method:
as §1

The test system of experiment [19] is Canis familiaris. Description: Antiarrhythmic properties are compared to lidocaine(2) using doses(3 and 6 mg/kg) ventricular effective refractory period(post drug); No effect. The note with it: Canis lupus familiaris; Heart. Format: functional, organism-based. Details: dose 6 mg/kg. The gist of the method: as §1
For experiment [20], the system named is Canis familiaris. Description: Antiarrhythmic properties are compared to lidocaine(2) using doses(3 and 6 mg/kg) ventricular effective refractory period(drug free); No effect. Format: functional, organism-based. Details: dose 6 mg/kg. The note with it: Canis lupus familiaris; Heart. The gist of the method: as §1
The test system of experiment [21] is Canis familiaris. The experiment can be described thus: Antiarrhythmic property A-V nodal conduction time(post drug) is compared to lidocaine(2) using doses(3 and 6 mg/kg). Format: functional, Canis lupus familiaris, Heart. The gist of the method:
as §1

Experiment [22] has as its system Canis familiaris. Description: Antiarrhythmic property is compared to lidocaine(2) using doses(3 and 6 mg/kg). Time required for the ventricular myocardium to undergo depolarization and repolarization ((post drug). Format: functional, Canis lupus familiaris. The gist of the method: as §1
Experiment [23] concerns Canis familiaris. The experiment can be described thus: Antiarrhythmic property is compared to lidocaine(2) using doses(3 and 6 mg/kg). Time required for the ventricular myocardium to undergo depolarization and repolarization (drug free). Format: functional, Canis lupus familiaris. The gist of the method:
as §1

Experiment [24] has as its system Canis familiaris. Description: Antiarrhythmic property Heart rate (drug free) is compared to Lidocaine using doses (3 and 6 mg/kg). In kind it is functional, Canis lupus familiaris. The gist of the method: (§4)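 Mongrel dogs (~12–25 kg), 1–4 days after coronary occlusion leaving a surviving epicardial rim, anesthetized with sodium pentobarbital (~30 mg/kg). 12-lead ECG monitored throughout. Agent given iv at 3 and 6 mg/kg. Parameters recorded before (drug free) and after dosing. Programmed electrical stimulation tested SVT inducibility (≥250 beats/min, ≥30 s) at baseline, ~2–5 min after each dose, and at 30 min.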

In experiment [25] the test system is Canis familiaris. Description: Antiarrhythmic property Heart rate (post drug) is compared to Lidocaine using doses(3 and 6 mg/kg). system. In kind it is functional, Canis lupus familiaris. The gist of the method:
as §4

For experiment [26], the system named is Canis familiaris. The experiment can be described thus: Antiarrhythmic property Mean blood pressure (drug free) is compared to Lidocaine using doses(3 and 6 mg/kg). In kind it is functional, Canis lupus familiaris. The gist of the method: as §4
The test system of experiment [27] is Canis familiaris. Description: Antiarrhythmic property Mean blood pressure(post drug) is compared to Lidocaine using doses(3 and 6 mg/kg). Format: functional, Canis lupus familiaris. The gist of the method:
as §4

For experiment [28], the system named is Canis familiaris. Description: Antiarrhythmic property His-Purkinje conduction time(post drug) is compared to lidocaine(2) using doses(3 and 6 mg/kg). In kind it is functional, Canis lupus familiaris, His-Purkinje system. The gist of the method: as §1
The test system of experiment [29] is Canis familiaris. The experiment can be described thus: Antiarrhythmic property His-Purkinje conduction time(drug free) is compared to lidocaine(2) using doses(3 and 6 mg/kg). Format: functional, Canis lupus familiaris, His-Purkinje system. The gist of the method:
as §1

Experiment [30] has as its system Canis familiaris. The description is as §3. Format: functional, Canis lupus familiaris, Heart. The gist of the method: as §4
This is another data set of the same source.

Calls of active or inactive are those of the source.

Turning to `O=C(c1ccccc1)N1CC2CC(CN(CC3CC3)C2)C1`, the figures for the AH interval in the experiment on Canis familiaris [1] and in the experiment on Canis familiaris [4] were 70 ms and 65 ms, respectively. Also, the HR worked out at 120 beats min-1 in the experiment on Canis familiaris [2] and 111 beats min-1 with Canis familiaris [3]. Besides, the QT interval entry in the experiment on Canis familiaris [5] and in the experiment on Canis familiaris [6] was “inactive” each time. Moreover, the MBP with Canis familiaris [7] was determined as 92 mmHg; with Canis familiaris [8], 83 mmHg. The HV interval entry with Canis familiaris [9] and in the experiment with Canis familiaris [10] was “inactive” in each case. In addition, the VERP with Canis familiaris [11] was determined as 170 ms; in the experiment on Canis familiaris [12], 190 ms.
Consider `CC(C)N1CC2CC(CN(C(=O)c3ccc(NS(C)(=O)=O)cc3)C2)C1`, for which the HV interval entry in the experiment on Canis familiaris [13], in the experiment on Canis familiaris [9], with Canis familiaris [18] and in the experiment with Canis familiaris [20] was “inactive” each time. The AH interval entry with Canis familiaris [14] and in the experiment on Canis familiaris [15] was “inactive” in each case. Besides, the NE result with Canis familiaris [14] is “inactive”. Also, the OT result with Canis familiaris [5] and in the experiment with Canis familiaris [6] was “inactive” throughout. Further, the OT interval entry in the experiment with Canis familiaris [16] and in the experiment on Canis familiaris [17] was “inactive” throughout. Moreover, the VERP result with Canis familiaris [19] and in the experiment with Canis familiaris [20] was “inactive” each time.
Take `CC(C)N1CC2CN(C(C)C)CC(C1)C21SCCS1`: the values for the AH interval in the experiment on Canis familiaris [21] and with Canis familiaris [4] were 75 ms and 56 ms, respectively. Besides, the values for the QT in the experiment on Canis familiaris [22] and with Canis familiaris [23] were 270 ms and 236 ms, respectively. In addition, the HR was found to be 154 beats min-1 in the experiment on Canis familiaris [24] and 105 beats min-1 in the experiment on Canis familiaris [25]. Also, the MBP with Canis familiaris [26] turned out to be 61 mmHg; in the experiment on Canis familiaris [27], 76 mmHg. For the same compound, the HV interval with Canis familiaris [28] worked out at 40 ms; in the experiment on Canis familiaris [29] it was 30 ms. In addition, the results for the VERP in the experiment on Canis familiaris [30] and in the experiment with Canis familiaris [12] were 140 ms and 180 ms, respectively.
